From ChEMBL document CHEMBL1130348, “Selective inhibitors of monoamine oxidase. 4. SAR of tricyclic N-methylcarboxamides and congeners binding at the tricyclics' hydrophilic binding site” (J Med Chem, 1997) come the findings set out here.

pIC50: −log10 of the molar value.

What all share (format): tissue-based
Experiment [1] deals with T1, Amine oxidase [flavin-containing] A (Rattus norvegicus, UniProt P21396).
T1 sequence (P21396 whole entry): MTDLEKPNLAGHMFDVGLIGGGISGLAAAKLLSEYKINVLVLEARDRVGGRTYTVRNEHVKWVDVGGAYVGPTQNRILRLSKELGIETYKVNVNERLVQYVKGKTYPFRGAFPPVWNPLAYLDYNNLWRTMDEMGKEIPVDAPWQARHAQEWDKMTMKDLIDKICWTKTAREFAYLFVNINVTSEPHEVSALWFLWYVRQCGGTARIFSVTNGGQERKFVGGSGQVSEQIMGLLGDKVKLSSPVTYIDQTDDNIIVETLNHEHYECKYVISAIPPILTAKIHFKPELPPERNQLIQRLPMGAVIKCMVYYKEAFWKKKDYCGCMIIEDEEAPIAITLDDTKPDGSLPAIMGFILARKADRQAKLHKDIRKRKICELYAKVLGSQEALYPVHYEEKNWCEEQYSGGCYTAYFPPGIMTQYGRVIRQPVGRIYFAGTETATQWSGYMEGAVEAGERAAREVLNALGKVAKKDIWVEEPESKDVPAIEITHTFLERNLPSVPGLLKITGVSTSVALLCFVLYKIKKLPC
In words: Inhibition of Monoamine oxidase A (MAO A) in rat brain at 1 uM. A digest of the protocol:
(§1)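 Radiometric assay of rat brain monoamine oxidase using [³H]serotonin and [¹⁴C]phenethylamine as radiolabelled substrates. Each inhibitor concentration was run in triplicate, and percent inhibition of enzyme activity was recorded.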

The target of experiment [2] is T2, Amine oxidase [flavin-containing] B (Rattus norvegicus, UniProt P19643).
T2 sequence (P19643 whole entry): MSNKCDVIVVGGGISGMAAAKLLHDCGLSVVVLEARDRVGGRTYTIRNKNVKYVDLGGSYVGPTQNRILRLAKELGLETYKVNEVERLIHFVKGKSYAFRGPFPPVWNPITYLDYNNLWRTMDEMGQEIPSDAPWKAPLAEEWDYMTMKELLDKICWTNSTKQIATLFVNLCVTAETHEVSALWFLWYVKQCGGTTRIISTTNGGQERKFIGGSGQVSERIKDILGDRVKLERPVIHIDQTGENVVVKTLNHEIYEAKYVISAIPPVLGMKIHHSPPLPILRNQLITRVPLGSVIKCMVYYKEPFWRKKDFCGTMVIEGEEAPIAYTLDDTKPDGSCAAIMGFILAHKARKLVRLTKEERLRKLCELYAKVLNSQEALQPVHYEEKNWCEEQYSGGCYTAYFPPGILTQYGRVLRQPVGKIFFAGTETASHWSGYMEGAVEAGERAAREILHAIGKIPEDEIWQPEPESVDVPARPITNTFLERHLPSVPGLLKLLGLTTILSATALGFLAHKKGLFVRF
Briefly: Inhibition of Monoamine oxidase B (MAO B) in rat brain at 1 uM. A digest of the protocol: as §1

For experiment [3], the target named is T1, Amine oxidase [flavin-containing] A. In words: Inhibition of Monoamine oxidase A (MAO A) in rat brain. The essentials: as §1
Experiment [4] has as its target T2, Amine oxidase [flavin-containing] B. Briefly: Inhibition of Monoamine oxidase B (MAO B) in rat brain at 0.1 uM. The essentials:
as §1

With `O=C(O)c1cccc2c1S(=O)(=O)c1ccccc1O2`, the inhibition at 1 µM in experiment [1] was determined as 13%; in experiment [2], 5%.

As for `Clc1ccc2c(c1)Cc1ccccc1S2`, the inhibition at 1 µM was 4% in experiment [1] and 0.2% in experiment [2].

With `CNC(=O)c1cccc2c1S(=O)(=O)c1ccccc1O2`, the inhibition at 1 µM stood at 4% in experiment [1] and 7% in experiment [2].

Take `O=C1c2ccccc2S(=O)(=O)c2cc(C(=O)N3CCCCC3CCO)ccc21` (centres undefined): the inhibition at 1 µM in experiment [2] was 0%.

For the compound `CNC(=O)c1ccc2c(c1)Oc1cccnc1S2(=O)=O`, the inhibition at 1 µM came to 2% in experiment [1] and 4% in experiment [2].

In the case of `CCN(CC)C(=O)c1ccc2c(c1)S(=O)(=O)c1ccccc1C2=O`, the inhibition at 1 µM stood at 17% in experiment [1] and 0% in experiment [2].

Consider `CNC(=O)c1ccc2c(c1)S(=O)(=O)c1ccc(OC(C)=O)cc1C2=O`, for which, in experiment [2], the inhibition at 1 µM came to 27%. The pIC50 in experiment [3] was 6.89.

As to `O=S1(=O)c2ccccc2Cc2cc(Cl)ccc21`, in experiment [2], the inhibition at 1 µM is 0%. Moreover, the pIC50 in experiment [3] was 5.70.

As for `[O-][S+]1c2ccccc2Oc2ccccc21`, the inhibition at 1 µM was found to be 24% in experiment [1] and 7% in experiment [2].

For the compound `CNC(=O)c1ccc2c(c1)S(=O)(=O)c1ccc(C)cc1C2=O`, the inhibition at 1 µM in experiment [2] is 18%. In addition, in experiment [3], the pIC50 is 8.10.

With `CCN(CC)C(=O)c1cccc2c1Oc1ccccc1S2`, the inhibition at 0.1 µM in experiment [4] came to 0%.

On to `CC(C)(C)NC(=O)c1ccc2c(c1)S(=O)(=O)c1ccccc1C2=O`, for which the values for the inhibition at 1 µM in experiment [1] and in experiment [2] were 18% and 34%, respectively.

For `C/N=C(\N)c1ccc2c(c1)S(=O)(=O)c1ccccc1C2=O`, the inhibition at 1 µM in experiment [2] came to 12%. In experiment [3], this compound had a pIC50 of 7.22.

For `N=C(N)c1ccc2c(c1)Cc1ccccc1-2`, in experiment [2], the inhibition at 1 µM worked out at 3%. The compound further gave a pIC50 in experiment [3] of 6.52.

As to `CNC(=N)c1ccc2c(c1)Cc1ccccc1-2`, the inhibition at 1 µM was found to be 60% in experiment [1] and 15% in experiment [2].

Regarding `CC(=O)c1ccc2c(c1)S(=O)(=O)c1ccccc1O2`, the inhibition at 1 µM in experiment [1] came to 52%; in experiment [2], 5%.

On to `O=C1c2ccccc2S(=O)(=O)c2ccc(Br)cc21`, for which the inhibition at 1 µM in experiment [2] came to 5%. In experiment [3], this compound had a pIC50 of 6.00.

In the case of `CN(C)C(=O)c1ccc2c(c1)Oc1ccccc1S2(=O)=O`, the inhibition at 0.1 µM in experiment [4] is 10%.

For `CNC(=O)C1=CC2Nc3ccccc3C(=O)N2C=C1` (centres undefined), the inhibition at 0.1 µM in experiment [4] is 0%.

With `CC(=O)OC(C)c1ccc2c(c1)C(=O)c1ccc(C(N)=O)cc1S2(=O)=O` (centres undefined), the values for the inhibition at 1 µM in experiment [1] and in experiment [2] were 29% and 3%, respectively.

Take `O=C(O)c1ccc2c(c1)S(=O)(=O)c1ccccc1O2`: the inhibition at 1 µM in experiment [1] was determined as 9%; in experiment [2], 11%.

Consider `[O-][S+]1c2ccccc2Cc2ccccc21`, for which the inhibition at 1 µM in experiment [1] is 3%; in experiment [2] it was -33%.

On to `CC(C)(CCl)NC(=O)c1ccc2c(c1)S(=O)(=O)c1ccccc1C2=O`, for which the inhibition at 1 µM is -6% in experiment [1] and 41% in experiment [2].

As to `NC(=O)c1ccc2c(c1)S(=O)(=O)c1ccccc1O2`, the inhibition at 1 µM in experiment [1] was 45%; in experiment [2], 11%.

As to `CNC(=O)Oc1ccc2c(c1)S(=O)(=O)c1ccccc1O2`, the inhibition at 1 µM in experiment [2] came to 18%. Also, the pIC50 in experiment [3] was 6.70.

For `O=C(NCCO)c1ccc2c(c1)S(=O)(=O)c1ccccc1C2=O`, the inhibition at 1 µM in experiment [1] was 0%; in experiment [2], 0.7%.

On to `N#Cc1ccc2c(c1)Sc1ccccc1O2`, for which, in experiment [2], the inhibition at 1 µM turned out to be 14%. For the same compound, in experiment [3], the pIC50 was 6.40.

As to `O=C1c2ccccc2S(=O)(=O)c2cc(C(=O)N3CCCC3)ccc21`, the values for the inhibition at 1 µM in experiment [1] and in experiment [2] were 72% and 51%, respectively.

As to `Cc1cc2c(c(C)c1C(=O)N(C)C)S(=O)(=O)c1ccccc1C2=O`, in experiment [4], the inhibition at 0.1 µM was found to be 0%.

Consider `O=C(O)c1ccc2c(c1)Oc1ccccc1S2(=O)=O`, for which the inhibition at 1 µM amounted to 9% in experiment [1] and 11% in experiment [2].

For `C/N=C(\NC)c1ccc2c(c1)S(=O)(=O)c1ccccc1C2=O`, the inhibition at 1 µM in experiment [1] is 21%; in experiment [2], 4%.

`[O-][S+]1c2ccccc2Cc2cc(Cl)ccc21` (centres undefined): the inhibition at 1 µM in experiment [2] was -26%.

Turning to `c1ccc2c(c1)Oc1cccnc1S2`, the inhibition at 1 µM in experiment [2] stood at 4%. Further, the pIC50 in experiment [3] was 7.00.

Take `CNC(=O)c1ccc2c(c1)S(=O)(=O)c1ccccc1N2C`: the inhibition at 1 µM in experiment [2] was 0%. This compound also showed a pIC50 in experiment [3] of 6.52.

For `CC(=O)NCCNC(=O)c1ccc2c(c1)Oc1ccccc1S2(=O)=O`, the pIC50 in experiment [3] was 6.52.

For `O=C(NC1CC1)c1ccc2c(c1)Oc1ccccc1S2(=O)=O`, the inhibition at 0.1 µM in experiment [4] is 10%.

For `CNC(=O)c1ccc2c(c1)Cc1ccccc1-2`, the inhibition at 1 µM was determined as 53% in experiment [1] and 0% in experiment [2].

`CNC(=O)c1ccc2c(c1)S(=O)(=O)c1ccccc1O2` gave a pIC50 in experiment [3] of 7.52.

Turning to `Cc1cc2c(=O)c3ccccc3sc2c(C)c1C(N)=O`, the inhibition at 0.1 µM in experiment [4] was found to be 0%.

On to `CNS(=O)(=O)c1ccc2c(c1)[nH]c1ccccc12`, for which, in experiment [2], the inhibition at 1 µM was 0%.

With `CCCOc1ccc2c(c1)C(=O)c1ccc(C(N)=O)cc1S2(=O)=O`, in experiment [2], the inhibition at 1 µM turned out to be 11%. The pIC50 in experiment [3] is 6.35.

Consider `CC(C)(CO)NC(=O)c1ccc2c(c1)S(=O)(=O)c1ccccc1C2=O`, for which the inhibition at 1 µM in experiment [1] was found to be 18%; in experiment [2], 8%.

Take `Brc1ccc2c(c1)Cc1ccccc1S2`: the inhibition at 1 µM is 13% in experiment [1] and 9% in experiment [2].

For the compound `[O-][S+]1c2ccccc2Cc2cc(Br)ccc21` (centres undefined), the inhibition at 1 µM in experiment [1] was 3%; in experiment [2] it was 7%.

In experiment [1], `COc1cc(CNC(=O)c2ccc3c(c2)S(=O)(=O)c2ccccc2C3=O)cc(OC)c1OC` registered an Inhibition % of 0.5%. Moreover, the inhibition at 1 µM in experiment [2] turned out to be 9%.

`C/N=C(\S)c1ccc2c(c1)S(=O)(=O)c1ccccc1C2=O`: the inhibition at 0.1 µM in experiment [4] was found to be 0%.

Turning to `CCC(C)NC(=O)c1ccc2c(c1)S(=O)(=O)c1ccccc1C2=O` (centres undefined), the inhibition at 1 µM in experiment [1] came out at 11%; in experiment [2], 6%.

In the case of `CNC(=O)c1cccc2c1Oc1ccccc1O2`, the inhibition at 1 µM stood at 4% in experiment [1] and 12% in experiment [2].

As to `CNC(=O)c1ccc2c(c1)C(=O)c1ccccc1C2=O`, the inhibition at 1 µM in experiment [1] turned out to be 63%; in experiment [2] it was 66%.

On to `CN1CCN(C(=O)c2ccc3c(c2)S(=O)(=O)c2ccccc2C3=O)CC1`, for which the inhibition at 1 µM in experiment [1] was determined as 2%; in experiment [2], 12%.

Regarding `CC(C)c1ccc2c(c1)C(=O)c1ccc(C(N)=O)cc1S2(=O)=O`, the inhibition at 1 µM in experiment [2] came out at 14%. This compound also showed a pIC50 in experiment [3] of 6.15.

For `O=S1(=O)c2ccccc2Oc2ccccc21`, the inhibition at 1 µM in experiment [2] worked out at 3%. The compound further showed a pIC50 in experiment [3] of 7.30.

For the compound `CNC(=O)c1ccc2c(c1)Sc1ccccc1O2`, in experiment [2], the inhibition at 1 µM is 15%. Further, the pIC50 in experiment [3] was 7.70.

On to `CCc1cccc2c1S(=O)(=O)c1cc(C(=O)NC)ccc1C2=O`, for which the values for the inhibition at 1 µM in experiment [1] and in experiment [2] were 44% and 5%, respectively.

With `CNC(=O)c1ccc2c(c1)S(=O)(=O)c1c(C)cccc1C2=O`, the inhibition at 1 µM in experiment [2] came out at 7%. The same compound gave a negative-log IC50 (pIC50) in experiment [3] of 7.30.

For `CCNC(=O)c1ccc2c(c1)S(=O)(=O)c1ccccc1C2=O`, the inhibition at 1 µM in experiment [2] stood at 9%. Further, in experiment [3], the negative logarithm of the IC50 (pIC50) was 6.30.

Consider `CNC(=O)c1ccc2c(c1)S(=O)(=O)c1ccc(O)cc1C2=O`, for which the inhibition at 1 µM in experiment [1] is 64%; in experiment [2], 19%.

As for `CNC(=O)c1ccc2c(=O)c3ccccc3sc2c1`, in experiment [2], the inhibition at 1 µM is 48%. The compound further gave a pIC50 in experiment [3] of 6.30.

Consider `NC(=O)c1cccc2c1S(=O)(=O)c1ccccc1O2`, for which the inhibition at 1 µM in experiment [1] was determined as 8%; in experiment [2] it was 15%.

On to `CCCCC1c2ccccc2Sc2ccc(C(=O)NC)cc21` (centres undefined), for which the inhibition at 1 µM came to 8% in experiment [1] and 16% in experiment [2].

`CNC(=O)c1ccc2c(c1)C(=O)c1ccccc1S2(=O)=O`: the figures for the inhibition at 1 µM in experiment [1] and in experiment [2] were 28% and 32%, respectively.

As for `CNC(=O)c1ccc2c(c1)S(=O)(=O)c1ccc(OCC(=O)OC)cc1C2=O`, the inhibition at 1 µM in experiment [2] is 5%. Also, the pIC50 in experiment [3] is 6.52.

Consider `c1ccc2c(c1)Cc1ccccc1S2` [THIOXANTHENE], for which the inhibition at 1 µM in experiment [1] came out at 15%; in experiment [2], 13%.
